Reference: ChEMBL document CHEMBL1154304, “Triterpenoids and flavonoids from celery (Apium graveolens)” (J Nat Prod, 2009)

test system: RAW264.7; assay: Antiinflammatory activity against mouse RAW264.7 cells assessed as inhibition of LPS-induced nitrite accumulation after 24 hrs by Griess reagent method; assay type: functional, cell-based; details: RAW264.7, 24 h
Outline: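 RAW 264.7 mouse macrophages in RPMI 1640 with 10% heat-inactivated FBS, penicillin/streptomycin, seeded at 1×10^5 cells/well, adhered 2 h at 37 °C, 5% CO₂. LPS 1 μg/mL for 24 h with or without compounds in DMSO (0.2% v/v final). Nitrite in supernatant read with Griess reagent against sodium nitrite standards (0–100 μM). Inhibition is relative to LPS-only and untreated wells. MTT viability check run in parallel. Triplicate, mean ± SD of three experiments.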

SMILES | IC50 [µM]
C[C@H]1[C@H](C)C(=O)C[C@]2(C)C[C@H](O)[C@]3(C)C(=CC(=O)[C@@H]4[C@@]5(C)C[C@H](O[C@@H]6O[C@H](CO)[C@@H](O)[C@H](O)[C@H]6O)[C@H](O)C(C)(C)[C@@H]5CC[C@]43C)[C@H]12 | > 20
C[C@H]1[C@H](C)C(=O)C[C@]2(C)C[C@H](O)[C@]3(C)C(=CC(=O)[C@@H]4[C@@]5(C)CC[C@H](O)[C@](C)(CO[C@@H]6O[C@H](CO)[C@@H](O)[C@H](O)[C@H]6O)[C@@H]5CC[C@]43C)[C@H]12 | > 20
CC1(C)C[C@H]2C3=CC(=O)[C@@H]4[C@@]5(C)CC[C@H](O)[C@](C)(CO[C@@H]6O[C@H](CO)[C@@H](O)[C@H](O)[C@H]6O)[C@@H]5CC[C@@]4(C)[C@]3(C)[C@@H](O)C[C@@]2(C)CC1=O | > 20
COc1cc(/C=C/C(=O)OC[C@@]2(O)CO[C@@H](O[C@H]3[C@H](Oc4cc(O)c5c(=O)cc(-c6ccc(O)c(OC)c6)oc5c4)O[C@H](CO)[C@@H](O)[C@@H]3O)[C@@H]2O)ccc1O | > 20
O=c1cc(-c2ccc(O)cc2)oc2cc(O)cc(O)c12 [APIGENIN] | 6.7
O=c1cc(-c2ccc(O)cc2)oc2cc(O[C@@H]3O[C@H](CO)[C@@H](O)[C@H](O)[C@H]3O)cc(O)c12 [APIGETRIN] | > 20
COc1cc(-c2cc(=O)c3c(O)cc(O)cc3o2)ccc1O [CHRYSOERIOL] | 14.2
COc1cc(/C=C/C(=O)CC(=O)/C=C/c2ccc(O)c(OC)c2)ccc1O [CURCUMIN] | 8.3
O=c1cc(-c2ccc(O)c(O)c2)oc2cc(O[C@@H]3O[C@H](CO)[C@@H](O)[C@H](O)[C@H]3O)cc(O)c12 [GALUTEOLIN] | > 20
O=c1cc(-c2ccc(O)c(O)c2)oc2cc(O)cc(O)c12 [LUTEOLIN] | 7.5
O=c1c(O)c(-c2ccc(O)c(O)c2)oc2cc(O)cc(O)c12 [QUERCETIN] | 11.4

Further lines, results first:

IC50 [µM] | SMILES
> 20 | COc1cc(/C=C/C(=O)OC[C@@]2(O)CO[C@@H](O[C@H]3[C@H](Oc4cc(O)c5c(=O)cc(-c6ccc(O)cc6)oc5c4)O[C@H](CO)[C@@H](O)[C@@H]3O)[C@@H]2O)ccc1O
> 20 | COc1cc(/C=C/C(=O)OC[C@@]2(O)CO[C@@H](O[C@H]3[C@H](Oc4cc(O)c5c(=O)cc(-c6ccc(O)c(O)c6)oc5c4)O[C@H](CO)[C@@H](O)[C@@H]3O)[C@@H]2O)ccc1O
> 20 | O=C1C[C@@H](c2ccc(O)cc2)Oc2cc(O[C@@H]3O[C@H](CO)[C@@H](O)[C@H](O)[C@H]3O[C@@H]3OC[C@](O)(CO)[C@H]3O)cc(O)c21
> 20 | COc1cc(-c2cc(=O)c3c(O)cc(O[C@@H]4O[C@H](CO)[C@@H](O)[C@H](O)[C@H]4O)cc3o2)ccc1O
> 20 | O=c1cc(-c2ccc(O)cc2)oc2cc(O[C@@H]3O[C@H](CO)[C@@H](O)[C@H](O)[C@H]3O[C@@H]3OC[C@](O)(CO)[C@H]3O)cc(O)c12 [APIIN]
